≈ marks a conversion by molar mass, not a printed value.
How the values were obtained:
[1] = system: Staphylococcus aureus; experiment: Serum effect on MIC against Staphylococcus aureus (Smith) as ratio of MIC value in presence and absence of 50% fetal calf serum; format: functional
How it was run: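 Broth microdilution MIC was repeated with 50% fetal calf serum added to the growth medium (LB for S. aureus, brain-heart infusion broth for E. faecalis). The inoculum was (3-7) × 10^5 CFU/mL in 1% DMSO, incubated at 37 °C for 16-24 h, and read by OD600. The serum effect is the MIC with serum relative to the MIC without serum.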

[2] = system: Enterococcus faecium; experiment: In vitro minimum inhibitory concentration against Vancomycin resistant Enterococci faecium upon incubation at 37 degree C for 16 to 24 hr by dissolving in DMSO (1%); format: functional
How it was run: (§1)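 Broth microdilution (modified NCCLS M7-A4). Enterococci grown to log phase in brain-heart infusion broth, seeded at (3-7) × 10⁵ CFU/mL. Compounds 2-fold diluted from DMSO stocks, 20 to 1.25 µg/mL, final 1% DMSO, in duplicate. Incubated 37 °C, 16-24 h, with shaking. OD600 read.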

[3] = system: Enterococcus faecium; experiment: In vitro minimum inhibitory concentration against Enterococcus fecium upon incubation at 37 degree C for 16 to 24 hr by dissolving in DMSO (1%); format: functional; how it was run: as §1
[4] = system: Enterococcus faecalis; experiment: In vitro minimum inhibitory concentration against Enterococcus faecalis upon incubation at 37 degree C for 16 to 24 hr by dissolving in DMSO (1%); format: functional
How it was run: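 Log-phase E. faecalis was grown in brain-heart infusion broth and seeded at (3-7) × 10^5 CFU/mL. Duplicate 2-fold dilutions ran from 20 to 1.25 µg/mL, final 1% DMSO. After 16-24 h at 37 °C with shaking, OD600 was read.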

[5] = system: Staphylococcus aureus; experiment: In vitro minimum inhibitory concentration against Staphylococcus aureus (Smith) upon incubation at 37 degree C for 16 to 24 hr by dissolving in DMSO (1%); format: functional
[6] = system: Staphylococcus aureus; experiment: In vitro minimum inhibitory concentration against Methicillin-resistant Staphylococcus aureus upon incubation at 37 degree C for 16 to 24 hr by dissolving in DMSO (1%); format: functional
How it was run: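 Broth microdilution (modified NCCLS M7-A4). Staphylococci grown to log phase in Luria broth, seeded at (3-7) × 10⁵ CFU/mL. Compounds 2-fold diluted from DMSO stocks, 20 to 1.25 µg/mL, final 1% DMSO, in duplicate. Incubated 37 °C, 16-24 h, with shaking. OD600 read.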

[7] = system: Staphylococcus aureus; experiment: In vitro minimum inhibitory concentration against Staphylococcus aureus upon incubation at 37 degree C for 16 to 24 hr by dissolving in DMSO (1%); format: functional
[8] = biological target: DNA polymerase III PolC-type (Bacillus subtilis (strain 168), UniProt P13267); experiment: Inhibitory concentration against Bacillus subtilis DNA polymerase IIIC using [3H]dTMP 250 pM (30 degree C for 10 min)
How it was run: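 Homogeneous recombinant B. subtilis pol IIIC, 0.025-0.06 units, acted on activated calf thymus DNA with Mg2+, DTT, glycerol, dATP, dCTP, dTTP and [3H]dTTP, without dGTP. Compounds were serially diluted from DMSO. Reactions ran 10 min at 30 °C, were stopped with TCA-pyrophosphate, and the filter-collected precipitate was scintillation counted. Apparent Ki was read directly from this truncated assay; average standard deviation ±44%.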

[9] = system: Bacillus subtilis; experiment: In vitro minimum inhibitory concentration against Bacillus subtilis upon incubation at 37 degree C for 16 to 24 h; format: functional

DNA polymerase III PolC-type, sequence (P13267 whole entry, the tested form may be a part): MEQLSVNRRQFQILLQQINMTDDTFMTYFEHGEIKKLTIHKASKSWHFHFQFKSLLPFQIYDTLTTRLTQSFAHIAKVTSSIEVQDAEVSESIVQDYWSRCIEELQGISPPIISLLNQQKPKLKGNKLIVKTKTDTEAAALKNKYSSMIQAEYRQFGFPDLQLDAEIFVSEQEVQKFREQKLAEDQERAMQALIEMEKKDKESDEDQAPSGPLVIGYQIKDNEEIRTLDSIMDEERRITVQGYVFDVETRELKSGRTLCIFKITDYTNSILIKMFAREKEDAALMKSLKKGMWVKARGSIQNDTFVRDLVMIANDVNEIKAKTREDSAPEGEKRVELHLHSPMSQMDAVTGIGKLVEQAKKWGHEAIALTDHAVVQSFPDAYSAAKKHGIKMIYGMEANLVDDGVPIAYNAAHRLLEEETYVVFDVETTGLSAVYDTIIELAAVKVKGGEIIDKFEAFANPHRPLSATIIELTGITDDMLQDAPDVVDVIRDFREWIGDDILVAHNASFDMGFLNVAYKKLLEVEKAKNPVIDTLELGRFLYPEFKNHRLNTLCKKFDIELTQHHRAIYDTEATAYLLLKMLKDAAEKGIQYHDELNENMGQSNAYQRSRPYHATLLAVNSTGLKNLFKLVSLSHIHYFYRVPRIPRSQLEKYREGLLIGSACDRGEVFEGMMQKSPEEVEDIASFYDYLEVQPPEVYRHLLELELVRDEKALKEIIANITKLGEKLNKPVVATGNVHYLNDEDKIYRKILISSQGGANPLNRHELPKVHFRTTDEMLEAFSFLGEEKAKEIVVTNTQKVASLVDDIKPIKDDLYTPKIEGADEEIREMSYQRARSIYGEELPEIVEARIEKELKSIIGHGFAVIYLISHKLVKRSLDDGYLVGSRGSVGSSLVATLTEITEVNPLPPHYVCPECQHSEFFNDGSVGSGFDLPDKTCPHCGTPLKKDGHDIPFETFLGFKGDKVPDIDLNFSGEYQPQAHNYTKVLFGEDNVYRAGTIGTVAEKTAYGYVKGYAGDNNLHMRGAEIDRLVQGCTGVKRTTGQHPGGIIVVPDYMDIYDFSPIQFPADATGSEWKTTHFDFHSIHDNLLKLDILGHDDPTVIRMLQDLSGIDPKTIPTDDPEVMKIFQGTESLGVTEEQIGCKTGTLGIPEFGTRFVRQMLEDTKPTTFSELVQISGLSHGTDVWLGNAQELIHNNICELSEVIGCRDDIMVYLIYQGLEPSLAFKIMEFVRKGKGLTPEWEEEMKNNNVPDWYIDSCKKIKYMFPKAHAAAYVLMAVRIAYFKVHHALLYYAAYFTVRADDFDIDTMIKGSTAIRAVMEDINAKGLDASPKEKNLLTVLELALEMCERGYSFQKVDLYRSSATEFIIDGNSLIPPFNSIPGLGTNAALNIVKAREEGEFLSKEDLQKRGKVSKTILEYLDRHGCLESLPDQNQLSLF

Row | Structure (SMILES) | MIC+/MIC- [1] | MIC [2] | MIC [3] | MIC [4] | MIC [5] | MIC [6] | MIC [7] | Ki [8] | MIC [9]
1 | CCc1cc(Nc2cc(=O)n(CCCCCCCCO)c(=O)[nH]2)ccc1C | 21.3 | 2.5 µg/mL (≈ 6.69 µM) | 2.5 µg/mL (≈ 6.69 µM) |  |  |  |  |  | 
2 | CCc1cc(Nc2cc(=O)n(CCCC(O)CO)c(=O)[nH]2)ccc1C (configuration not stated) |  | 10 µg/mL (≈ 28.8 µM) | 20 µg/mL (≈ 57.6 µM) | 20 µg/mL (≈ 57.6 µM) | 20 µg/mL (≈ 57.6 µM) | > 20 µg/mL |  |  | 
3 | CCc1cc(Nc2cc(=O)n(CCCCNC(=O)CCl)c(=O)[nH]2)ccc1C |  | 5 µg/mL (≈ 12.7 µM) | 10 µg/mL (≈ 25.5 µM) | 5 µg/mL (≈ 12.7 µM) | 5 µg/mL (≈ 12.7 µM) | 10 µg/mL (≈ 25.5 µM) |  |  | 
4 | CCc1cc(Nc2cc(=O)n(CCCCCN3CCc4c([nH]c5ccc(OC)cc45)C3)c(=O)[nH]2)ccc1C |  | 5 µg/mL (≈ 9.7 µM) | 20 µg/mL (≈ 38.8 µM) | > 20 µg/mL | 10 µg/mL (≈ 19.4 µM) | 10 µg/mL (≈ 19.4 µM) |  |  | 
5 | CCc1cc(Nc2cc(=O)n(CCCCOC(C)=O)c(=O)[nH]2)ccc1C |  | 5 µg/mL (≈ 13.9 µM) | 5 µg/mL (≈ 13.9 µM) | 5 µg/mL (≈ 13.9 µM) |  | 5 µg/mL (≈ 13.9 µM) |  |  | 
6 | CCc1cc(Nc2cc(=O)n(CCCCOC(=O)N3CCOCC3)c(=O)[nH]2)ccc1C |  | 5 µg/mL (≈ 11.6 µM) | 5 µg/mL (≈ 11.6 µM) | 5 µg/mL (≈ 11.6 µM) | 5 µg/mL (≈ 11.6 µM) | 10 µg/mL (≈ 23.2 µM) |  |  | 
7 | CCc1cc(Nc2cc(=O)n(CCCCC#N)c(=O)[nH]2)ccc1C | 6 | 5 µg/mL (≈ 15.3 µM) | 5 µg/mL (≈ 15.3 µM) | 2.5 µg/mL (≈ 7.66 µM) |  | 5 µg/mL (≈ 15.3 µM) | 5 µg/mL (≈ 15.3 µM) |  | 
8 | CCc1cc(Nc2cc(=O)n(CCCCCCO)c(=O)[nH]2)ccc1C | 8.7 |  | 5 µg/mL (≈ 14.5 µM) | 2.5 µg/mL (≈ 7.24 µM) |  | 5 µg/mL (≈ 14.5 µM) | 5 µg/mL (≈ 14.5 µM) |  | 
9 | CCc1cc(Nc2cc(=O)n(CCCCNCCO)c(=O)[nH]2)ccc1C |  |  | > 20 µg/mL | > 20 µg/mL | > 20 µg/mL |  | > 20 µg/mL | 28 nM | > 20 µg/mL
10 | CCc1cc(Nc2cc(=O)n(C/C=C/CO)c(=O)[nH]2)ccc1C | 4.8 | 2.5 µg/mL (≈ 7.93 µM) | 2.5 µg/mL (≈ 7.93 µM) | 5 µg/mL (≈ 15.9 µM) | 5 µg/mL (≈ 15.9 µM) | 5 µg/mL (≈ 15.9 µM) | 10 µg/mL (≈ 31.7 µM) |  | 1.25 µg/mL (≈ 3.96 µM)
11 | CCc1cc(Nc2cc(=O)n(CCCCCN3CC=C(c4ccc(F)cc4)CC3)c(=O)[nH]2)ccc1C |  | 5 µg/mL (≈ 10.2 µM) | 7.5 µg/mL (≈ 15.3 µM) | 7.5 µg/mL (≈ 15.3 µM) | 7.5 µg/mL (≈ 15.3 µM) | 7.5 µg/mL (≈ 15.3 µM) | 10 µg/mL (≈ 20.4 µM) |  | 
12 | CCc1cc(Nc2cc(=O)n(CCCCN)c(=O)[nH]2)ccc1C.Cl |  |  | > 20 µg/mL | > 20 µg/mL | 10 µg/mL | > 20 µg/mL | 20 µg/mL |  | 20 µg/mL
13 | CCOC(=O)CCCCn1c(=O)cc(Nc2ccc(C)c(CC)c2)[nH]c1=O | >12.2 | 2.5 µg/mL (≈ 6.69 µM) | < 1.25 µg/mL | 5 µg/mL (≈ 13.4 µM) |  | > 20 µg/mL |  |  | 
14 | CCc1cc(Nc2cc(=O)n(CCCCNC(=O)C3CC3)c(=O)[nH]2)ccc1C | 14.9 | 5 µg/mL (≈ 13 µM) |  | 5 µg/mL (≈ 13 µM) | 5 µg/mL (≈ 13 µM) | 20 µg/mL (≈ 52 µM) |  |  | 
15 | CCc1cc(Nc2cc(=O)n(CCOC(C)=O)c(=O)[nH]2)ccc1C |  | 5 µg/mL (≈ 15.1 µM) | 5 µg/mL (≈ 15.1 µM) | 5 µg/mL (≈ 15.1 µM) | 3.75 µg/mL (≈ 11.3 µM) | 5 µg/mL (≈ 15.1 µM) | 5 µg/mL (≈ 15.1 µM) | 120 nM | 1.25 µg/mL (≈ 3.77 µM)
16 | CCc1cc(Nc2cc(=O)n(CCCCNS(=O)(=O)c3ccc(C)cc3)c(=O)[nH]2)ccc1C |  | 5 µg/mL (≈ 10.6 µM) | 5 µg/mL (≈ 10.6 µM) | 5 µg/mL (≈ 10.6 µM) | 5 µg/mL (≈ 10.6 µM) | > 20 µg/mL | 5 µg/mL (≈ 10.6 µM) | 230 nM | 5 µg/mL (≈ 10.6 µM)
17 | CCc1cc(Nc2cc(=O)n(CCCCNS(=O)(=O)c3cccs3)c(=O)[nH]2)ccc1C | 13.7 | 5 µg/mL (≈ 10.8 µM) | 2.5 µg/mL (≈ 5.4 µM) | 5 µg/mL (≈ 10.8 µM) |  |  | > 20 µg/mL |  | 
18 | CCc1cc(Nc2cc(=O)n(CC#CCO)c(=O)[nH]2)ccc1C |  | 10 µg/mL (≈ 31.9 µM) | 10 µg/mL (≈ 31.9 µM) | 10 µg/mL (≈ 31.9 µM) |  | 10 µg/mL (≈ 31.9 µM) | 10 µg/mL (≈ 31.9 µM) |  | 
19 | CCc1cc(Nc2cc(=O)n(CCCC(C)=O)c(=O)[nH]2)ccc1C |  | 2.5 µg/mL (≈ 7.59 µM) | 5 µg/mL (≈ 15.2 µM) | 5 µg/mL (≈ 15.2 µM) | 2.5 µg/mL (≈ 7.59 µM) | 5 µg/mL (≈ 15.2 µM) |  |  | 
20 | CCOC(=O)CCCn1c(=O)cc(Nc2ccc(C)c(CC)c2)[nH]c1=O | 10 | 5 µg/mL (≈ 13.9 µM) |  | 5 µg/mL (≈ 13.9 µM) |  | 5 µg/mL (≈ 13.9 µM) |  |  | 
21 | CCc1cc(Nc2cc(=O)n(CCCC(=O)O)c(=O)[nH]2)ccc1C |  | 20 µg/mL (≈ 60.4 µM) | 20 µg/mL (≈ 60.4 µM) | > 20 µg/mL |  | > 20 µg/mL | 20 µg/mL (≈ 60.4 µM) |  | 
22 | CCc1cc(Nc2cc(=O)n(CCCCN(CCO)CCO)c(=O)[nH]2)ccc1C |  |  | > 20 µg/mL | > 20 µg/mL | > 20 µg/mL |  | > 20 µg/mL | 21 nM | > 20 µg/mL
23 | CCc1cc(Nc2cc(=O)n(CC(C)=O)c(=O)[nH]2)ccc1C |  | 20 µg/mL (≈ 66.4 µM) | 10 µg/mL (≈ 33.2 µM) | 20 µg/mL (≈ 66.4 µM) | 10 µg/mL (≈ 33.2 µM) | 10 µg/mL (≈ 33.2 µM) |  |  | 
24 | CCc1cc(Nc2cc(=O)n(CCCCCCCCCCO)c(=O)[nH]2)ccc1C |  |  | > 20 µg/mL | > 20 µg/mL | > 20 µg/mL |  | > 20 µg/mL | 51 nM | < 1.25 µg/mL
25 | CCc1cc(Nc2cc(=O)n(CCCCOC)c(=O)[nH]2)ccc1C | 7.4 | 2.5 µg/mL (≈ 7.54 µM) | 2.5 µg/mL (≈ 7.54 µM) | 5 µg/mL (≈ 15.1 µM) | 5 µg/mL (≈ 15.1 µM) | 5 µg/mL (≈ 15.1 µM) | 5 µg/mL (≈ 15.1 µM) |  | < 1.25 µg/mL
26 | O=C(O)c1cn(C2CC2)c2cc(N3CCNCC3)c(F)cc2c1=O [CIPROFLOXACIN] |  | 20 µg/mL (≈ 60.4 µM) | 5 µg/mL (≈ 15.1 µM) |  | 0.078 µg/mL (≈ 0.235 µM) | > 20 µg/mL | 0.156 µg/mL (≈ 0.471 µM) |  | 0.078 µg/mL (≈ 0.235 µM)
27 | CCc1cc(Nc2cc(=O)n(CCN3CCN(C(=O)c4ccccc4)CC3)c(=O)[nH]2)ccc1C |  | 5 µg/mL (≈ 10.8 µM) | 5 µg/mL (≈ 10.8 µM) | 10 µg/mL (≈ 21.7 µM) | 10 µg/mL (≈ 21.7 µM) | 10 µg/mL (≈ 21.7 µM) |  |  | 
28 | CCc1cc(Nc2cc(=O)n(CCOCCOCCO)c(=O)[nH]2)ccc1C |  | 5 µg/mL (≈ 13.2 µM) | 10 µg/mL (≈ 26.5 µM) | 10 µg/mL (≈ 26.5 µM) | 10 µg/mL (≈ 26.5 µM) | > 20 µg/mL |  |  | 
29 | CCc1cc(Nc2cc(=O)n(CCO)c(=O)[nH]2)ccc1C |  | 5 µg/mL (≈ 17.3 µM) | 5 µg/mL (≈ 17.3 µM) | 10 µg/mL (≈ 34.6 µM) | 5 µg/mL (≈ 17.3 µM) | 10 µg/mL (≈ 34.6 µM) | 5 µg/mL (≈ 17.3 µM) |  | < 1.25 µg/mL

Source: ChEMBL document CHEMBL1140385, “Synthesis and antibacterial activity of 3-substituted-6-(3-ethyl-4-methylanilino)uracils” (J Med Chem, 2005)
